Assay [1] deals with B16. The assay can be described thus: Cytotoxicity activity against mouse B16 cells after 24 hrs by NRU assay. Format: functional, cell-based. Conditions: B16, 24 h. A digest of the protocol: (§1)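 Neutral red uptake assay. A375 cells were seeded at 12×10³ and B16 at 10×10³ cells/well, then incubated 24 h at 37 °C in humidified 5% CO₂. Cells were exposed to compound dilutions in RPMI for 24 or 48 h. Dye was extracted with ethanol/acetic acid/water (50:1:49) and A540 read. IC50 was taken graphically from concentration-effect curves.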

The test system of assay [2] is A-375. The assay can be described thus: Cytotoxicity activity against human A375 cells after 48 hrs by NRU assay. Format: functional, cell-based. Conditions: A-375, 48 h. Put shortly: as §1
Assay [3] deals with A-375. Briefly: Cytotoxicity activity against human A375 cells at 50 uM after 24 hrs by NRU assay. As to conditions: A-375, 24 h. Format: functional. A digest of the protocol: as §1
Assay [4] concerns B16. The assay can be described thus: Cytotoxicity activity against mouse B16 cells at 50 uM after 48 hrs by NRU assay. As to conditions: B16, 48 h. Format: functional. A digest of the protocol:
as §1

In assay [5] the test system is B16. Briefly: Cytotoxicity activity against mouse B16 cells at 50 uM after 24 hrs by NRU assay. Format: functional. Conditions: B16, 24 h. Put shortly: as §1
Assay [6] relates to A-375. Briefly: Cytotoxicity activity against human A375 cells at 50 uM after 48 hrs by NRU assay. Format: functional. Conditions: A-375, 48 h. A digest of the protocol: as §1
The subject of assay [7] is B16. Briefly: Cytotoxicity activity against mouse B16 cells after 48 hrs by NRU assay. Format: functional, cell-based. Conditions: B16, 48 h. Put shortly:
as §1

Assay [8] concerns A-375. The assay can be described thus: Cytotoxicity activity against human A375 cells after 24 hrs by NRU assay. It is filed as functional, cell-based. Conditions: A-375, 24 h. Put shortly: as §1

As usually defined, the IC50 is the concentration that inhibits the measured activity by half. High values mean lower potency, low ones higher potency. In general, inhibition refers to the percentage by which the read-out fell short of the control. `N[C@@H](CCC(=O)NNc1cccc(O)c1)C(=O)O`: the IC50 in the assay on B16 [1] was 12 µM; with A-375 [2], more than 50 µM; in the assay with B16 [7], 12 µM; with A-375 [8], more than 50 µM. Moreover, the inhibition at 50 µM is 8% in the assay with A-375 [3], 100% in the assay on B16 [4], 100% in the assay with B16 [5] and 14% with A-375 [6].
Take `O=C(CC[C@H](NC(=O)OCc1ccccc1)C(=O)OCc1ccccc1)NNc1ccccc1OCc1ccccc1`: the concentration for half-maximal inhibition (IC50) in the assay on B16 [1] came out at 21 µM; with A-375 [2] it was 30 µM; with B16 [7], 15 µM; in the assay on A-375 [8] it was 29 µM. Also, the inhibition at 50 µM with A-375 [3] was 77%; in the assay with B16 [4] it was 100%; with B16 [5], 96%; with A-375 [6], 69%.
Take `O=C(CC[C@H](NC(=O)OCc1ccccc1)C(=O)OCc1ccccc1)NNc1cccc(OCc2ccccc2)c1`: the IC50 was 8 µM with B16 [1], 29 µM in the assay with A-375 [2], 14.5 µM in the assay on B16 [7] and 28 µM in the assay on A-375 [8]. The inhibition at 50 µM with A-375 [3] came out at 80%; in the assay on B16 [4], 100%; with B16 [5], 100%; in the assay on A-375 [6], 73%.
In the case of `O=C(CC[C@H](NC(=O)OCc1ccccc1)C(=O)OCc1ccccc1)NNc1ccc(OCc2ccccc2)cc1`, the IC50 with B16 [1] was 5 µM; in the assay with A-375 [2], more than 50 µM; in the assay with B16 [7], 0.6 µM; in the assay with A-375 [8], more than 50 µM. In addition, the inhibition at 50 µM in the assay with A-375 [3] came out at 4%; in the assay on B16 [4], 100%; in the assay on B16 [5], 100%; with A-375 [6], 19%.
Consider `COc1cc([C@@H]2c3cc4c(cc3[C@@H](O[C@@H]3O[C@@H]5CO[C@@H](C)O[C@H]5[C@H](O)[C@H]3O)[C@H]3COC(=O)[C@H]23)OCO4)cc(OC)c1O` [ETOPOSIDE], for which the IC50 stood at 9 µM in the assay on B16 [1], 12 µM in the assay on A-375 [2], 0.13 µM in the assay with B16 [7] and 19 µM in the assay with A-375 [8]. Besides, the inhibition at 50 µM in the assay with A-375 [3], in the assay on B16 [4], in the assay on B16 [5] and in the assay on A-375 [6] was 100% throughout.
Turning to `COC1=C(NC(CO)CO)C[C@@](O)(CO)CC1=O` [MYCOSPORINE SERINOL], the IC50 in the assay on B16 [1] was more than 50 µM; with A-375 [2] it was more than 50 µM; in the assay with B16 [7] it was 27 µM; with A-375 [8], more than 50 µM. Further, the inhibition at 50 µM in the assay with A-375 [3] worked out at 11%; in the assay on B16 [4], 85%; with B16 [5] it was 34%; in the assay with A-375 [6], 20%.
Take `N[C@@H](CCC(=O)NNc1ccc(O)cc1)C(=O)O` [XANTHODERMINE]: the 50% inhibitory concentration (IC50) was 1.6 µM in the assay with B16 [1], more than 50 µM in the assay with A-375 [2], 0.7 µM in the assay with B16 [7] and more than 50 µM with A-375 [8]. Besides, the inhibition at 50 µM with A-375 [3] amounted to 12%; in the assay on B16 [4] it was 100%; in the assay on B16 [5], 100%; with A-375 [6], 31%.

These data come from ChEMBL document CHEMBL1208690, “A novel aryl-hydrazide from the marine lichen Lichina pygmaea: isolation, synthesis of derivatives, and cytotoxicity assays” (Bioorg Med Chem Lett, 2010).
